Results: ChEMBL document CHEMBL1782043, “Synthesis and antileishmanial activity of novel 5-(5-nitrofuran-2-y1)-1,3,4-thiadiazoles with piperazinyl-linked benzamidine substituents” (Eur J Med Chem, 2011)
Activity calls are given as the source filed them. No cut-off for these calls is given here.

What was measured:
[1] = system: Leishmania major; assay: Antileishmanial activity against promastigotes form of Leishmania major MRHO/IR/75/ER after 24 hrs by MTT assay; assay type: functional, organism-based
Procedure, shortened: (§1)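 Log-phase promastigotes (2 × 10⁶/mL) were used, from a strain passaged in BALB/c mice. They were incubated with serial drug dilutions in phenol red-free RPMI 1640 with 10% FBS, 2 mM glutamine and antibiotics, pH ~7.2, at 25 °C for 24, 48 or 72 h. MTT (0.5 mg/mL) was then added for 4 h at 37 °C. Cells were pelleted and dissolved in DMSO, with absorbance read at 492 nm. Controls received medium plus DMSO. At least two independent experiments were run in triplicate. IC50 came from linear regression, as mean ± SD.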

[2] = system: Leishmania major; assay: Antileishmanial activity against promastigotes form of Leishmania major MRHO/IR/75/ER after 48 hrs by MTT assay; assay type: functional, organism-based; procedure, shortened: as §1
[3] = system: Leishmania major; assay: Antileishmanial activity against promastigotes form of Leishmania major MRHO/IR/75/ER after 72 hrs by MTT assay; assay type: functional, organism-based; procedure, shortened: as §1
[4] = Cytotoxicity against mouse peritoneal macrophages after 24 hrs by MTT assay; assay type: cell-based, Peritoneal macrophage cell
Procedure, shortened: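 Peritoneal macrophages were seeded at 2 × 10⁵ cells/well and allowed to adhere. Medium was then replaced with a range of compound concentrations for 24 h at 37 °C in humidified 5% CO₂. Viability was read by MTT colorimetry. Two independent experiments were run in triplicate, and CC50 was obtained by linear regression.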

[5] = Selectivity index, ratio of CC50 for mouse peritoneal macrophages to IC50 for promastigotes form of Leishmania major MRHO/IR/75/ER after 24 hrs by MTT assay; assay type: functional
[6] = system: Leishmania major; assay: Antileishmanial activity against amastigotes form of Leishmania major MRHO/IR/75/ER infected in mouse peritoneal macrophage assessed as decrease in number of amastigotes per macrophage after 24 hrs; assay type: functional, organism-based
Procedure, shortened: (§2)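 Mouse peritoneal macrophages (1 × 10⁶/well) were grown on glass coverslips in RPMI 1640 with 10% heat-inactivated FBS, 2 mM glutamine, penicillin and streptomycin. Non-adherent cells were washed off after 1 h. Stationary-phase promastigotes (2 × 10⁶/well, 3 per macrophage) were added for 2 h at 37 °C under CO₂. Free parasites were washed away, then drug medium was added for 24 h. Cells were methanol-fixed and Giemsa-stained, with 100 cells counted per well. Infectivity index = % infected macrophages × mean parasites per infected cell. Two experiment sets were run.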

[7] = system: Leishmania major; assay: Antileishmanial activity against amastigotes form of Leishmania major MRHO/IR/75/ER infected in mouse peritoneal macrophage assessed as decrease in macrophage infectivity after 24 hrs; assay type: functional, organism-based; procedure, shortened: as §2
[8] = system: Leishmania major; assay: Antileishmanial activity against amastigotes form of Leishmania major MRHO/IR/75/ER infected in mouse peritoneal macrophage assessed as decrease in infectivity index after 24 hrs; assay type: functional, organism-based; procedure, shortened: as §2

SMILES	IC50 [1] [µM]	IC50 [2] [µM]	IC50 [3] [µM]	CC50 at 24 h [4] [µM]	Ratio CC50/IC50 [5]	Activity [6]	Activity [7]	Activity [8]
CCCNC(=N)c1ccc(N2CCN(c3nnc(-c4ccc([N+](=O)[O-])o4)s3)CC2)cc1.Cl	10	5	0.08	785	78.5	Active	Active	Active
Cl.N=C(NCC1CCCO1)c1ccc(N2CCN(c3nnc(-c4ccc([N+](=O)[O-])o4)s3)CC2)cc1 (centres undefined)	95	88	5	921	9.69			
Cl.N=C(c1ccc(N2CCN(c3nnc(-c4ccc([N+](=O)[O-])o4)s3)CC2)cc1)N1CCOCC1	93	88	4	55	0.59			
O=[N+]([O-])c1ccc(-c2nnc(N3CCN(c4ccc(C5=NCCN5)cc4)CC3)s2)o1	> 200							
CCNC(=N)c1ccc(N2CCN(c3nnc(-c4ccc([N+](=O)[O-])o4)s3)CC2)cc1.Cl	33	26	16	337	10.21	Active	Active	Active
COc1ccc(CNC(=N)c2ccc(N3CCN(c4nnc(-c5ccc([N+](=O)[O-])o5)s4)CC3)cc2)cc1.Cl	80	76	2	69	0.86	Active	Active	Active
Cl.N=C(NCc1ccccc1)c1ccc(N2CCN(c3nnc(-c4ccc([N+](=O)[O-])o4)s3)CC2)cc1	9	1.9	0.4	546	60.77	Active	Active	Active
CNC(=N)c1ccc(N2CCN(c3nnc(-c4ccc([N+](=O)[O-])o4)s3)CC2)cc1.Cl	23	22	21	223	9.69	Active	Active	Active
CCCCNC(=N)c1ccc(N2CCN(c3nnc(-c4ccc([N+](=O)[O-])o4)s3)CC2)cc1.Cl	11	4	0.2	123	11.18			
O=[N+]([O-])c1ccc(-c2nnc(N3CCN(c4ccc(C5=NCCCN5)cc4)CC3)s2)o1	> 200							
N#Cc1ccc(N2CCN(c3nnc(-c4ccc([N+](=O)[O-])o4)s3)CC2)cc1	104	86	32	159	1.53	Active	Active	Active
CCOC(=N)c1ccc(N2CCN(c3nnc(-c4ccc([N+](=O)[O-])o4)s3)CC2)cc1	48	46	26			Active	Active	Active
Cl.N=C(N)c1ccc(N2CCN(c3nnc(-c4ccc([N+](=O)[O-])o4)s3)CC2)cc1	111	111	26	342	3.08			
CCC(C)NC(=N)c1ccc(N2CCN(c3nnc(-c4ccc([N+](=O)[O-])o4)s3)CC2)cc1.Cl (centres undefined)	33	18	13	770	23.33	Active	Active	Active
